Unmarked numbers belong to inactive results.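 How the source made its calls: active means cytochrome c release activity at 50 µM, scaled between control wells and rounded, of 10% or more; inactive means the rest.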
Experiment: mitochondrial cyt c release, wild-type CHL-1 – biochemical, cytochrome c ELISA, dry powder, counter-screen for A1 inhibitor project (AID 504407)
Settings: CHL-1 isolated mitochondria, at 50 µM, active compounds read high
In short: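 Material – CHL-1 wild-type mitochondria · Medium – AT buffer, 80 mM KCl · Schedule – 30 min compound treatment, 30 °C · Detection – cytochrome c ELISA absorbance, 450 nm with 540 nm correction · Measure – cytochrome c in supernatant after 8000 g pelleting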

## Cn1c(=O)c([N+](=O)[O-])c(Cl)c2ccccc21
  cytochrome c release activity: 0.1%

— PubChem BioAssay AID504407 (Broad Institute, 2011)
